Test results taken from ChEMBL document CHEMBL4616671, “Identification of N-Phenyl-7H-pyrrolo[2,3-d]pyrimidin-4-amine Derivatives as Novel, Potent, and Selective NF-κB Inducing Kinase (NIK) Inhibitors for the Treatment of Psoriasis” (J Med Chem, 2020).

Columns and labels:
[1] = molecular target: T1, Mitogen-activated protein kinase kinase kinase 14 (Homo sapiens, UniProt Q99558); test: Inhibition of recombinant N-terminal GST-fused human NIK (319 to 947 residues) expressed in baculovirus expression system incubated for 120 mins in presence of ATP by ADP-glo based luminescence assay
In short: (§1)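 ADP-Glo luminescence assay with recombinant human MAP3K14. Buffer: Tris pH 7.5, 2 mM DTT, 2 mM MgCl₂, 100 µM Na₃VO₄, 0.02 mg/mL BSA, 5% DMSO; ATP 10 µM. Reaction 120 min at room temperature; ADP-Glo reagent 40 min, then detection reagent 40 min. Mean ± SD from two independent experiments.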
Target sequence in this assay (Q99558 whole entry, the tested form may be a part): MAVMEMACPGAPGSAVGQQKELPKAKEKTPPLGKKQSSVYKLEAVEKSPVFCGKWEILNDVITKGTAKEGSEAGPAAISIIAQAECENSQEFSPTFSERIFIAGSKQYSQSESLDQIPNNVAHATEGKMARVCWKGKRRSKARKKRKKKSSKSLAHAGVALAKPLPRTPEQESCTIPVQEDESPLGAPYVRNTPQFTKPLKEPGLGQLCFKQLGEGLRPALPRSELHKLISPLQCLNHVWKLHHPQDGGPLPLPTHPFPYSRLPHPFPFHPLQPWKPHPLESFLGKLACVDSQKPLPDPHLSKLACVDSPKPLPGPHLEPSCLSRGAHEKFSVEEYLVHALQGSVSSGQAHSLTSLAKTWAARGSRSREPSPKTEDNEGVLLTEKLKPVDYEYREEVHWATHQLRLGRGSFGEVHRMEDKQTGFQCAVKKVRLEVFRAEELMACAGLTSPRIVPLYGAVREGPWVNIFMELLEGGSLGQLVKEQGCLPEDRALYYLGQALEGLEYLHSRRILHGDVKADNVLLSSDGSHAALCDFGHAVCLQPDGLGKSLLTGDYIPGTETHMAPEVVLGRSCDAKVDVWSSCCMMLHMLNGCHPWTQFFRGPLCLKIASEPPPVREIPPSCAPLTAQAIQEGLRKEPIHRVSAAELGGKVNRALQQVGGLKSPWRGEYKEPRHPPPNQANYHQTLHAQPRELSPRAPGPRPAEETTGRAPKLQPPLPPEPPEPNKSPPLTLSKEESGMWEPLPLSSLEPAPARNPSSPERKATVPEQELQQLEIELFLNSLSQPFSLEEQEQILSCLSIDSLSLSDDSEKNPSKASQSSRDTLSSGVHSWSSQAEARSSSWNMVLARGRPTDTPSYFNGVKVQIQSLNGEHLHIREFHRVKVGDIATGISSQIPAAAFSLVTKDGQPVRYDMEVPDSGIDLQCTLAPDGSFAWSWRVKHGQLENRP

T-cell [2] = test: Antiinflammatory activity in mouse T cells assessed as inhibition of conA-induced induced T cell proliferation at 2 uM incubated for 48 hrs by CCK8 assay relative to control; type: functional
T-cell [3] = test: Antiinflammatory activity in mouse T cells assessed as inhibition of conA-induced induced T cell proliferation at 0.4 uM incubated for 48 hrs by CCK8 assay relative to control; type: functional
J774 = test: Antiinflammatory activity in mouse J774 cells assessed as inhibition of LPS-induced NO production at 1 uM preincubated for 2 hrs followed by LPS stimulation and measured after 22 hrs by Griess reagent based assay relative to control; type: functional
In short: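 J774 macrophages seeded at 2*10^4 cells/mL, 24 h at 37 °C 5% CO₂; compound in DMSO at 1 µM, 3 replicate wells, 2 h pre-incubation, then LPS at 1 ug/mL final for 22 h. Supernatant nitrite read with Griess reagent at 540 nm against a sodium nitrite standard curve. Inhibition % = (model − compound)/(model − control) NO ×100; mean ± SD, three independent experiments.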

[4] = molecular target: T1, Mitogen-activated protein kinase kinase kinase 14; test: Inhibition of recombinant N-terminal GST-fused human NIK (319 to 947 residues) expressed in baculovirus expression system assessed as residual activity at 1 uM incubated for 120 mins in presence of ATP by ADP-glo based luminescence assay relative to control
Target sequence in this assay (Q99558 whole entry, looked up, the tested form may be a part): as the sequence (Q99558 whole entry, the tested form may be a part) above

T-cell [5] = test: Growth inhibition of mouse T cells at 10 uM after 48 hrs by CCK8 assay; type: cell-based
In short: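 Unstimulated mouse splenic T cells exposed to compound at 10 µM. Growth read by CCK-8 absorbance; […]. Mean ± SD, three independent experiments.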

[6] = Elimination half life in rat liver microsomes incubated for 10 mins followed by potassium phosphate buffer addition and measured after 5 to 60 mins by LC-MS/MS analysis; type: ADME, Microsome; details: read-out: beta t1/2
In short: (§2)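 Rat, dog, monkey or human liver microsomes pre-incubated with compound at 37 °C for 10 min; reaction started after pre-warming and stopped at 5, 15, 30, 60 min with chilled quench containing tolbutamide and labetalol. No-cofactor control in 100 mM potassium phosphate for 60 min. LC-MS/MS analysis; first-order fit: k = −slope, T1/2 = 0.693/k, CLint = k/microsomal protein concentration.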

[7] = Intrinsic clearance in human liver microsomes assessed per mg of protein incubated for 10 mins followed by potassium phosphate buffer addition and measured after 5 to 60 mins by LC-MS/MS analysis; type: ADME, Microsome; details: read-out: CLH; in short: as §2
[8] = molecular target: T1, Mitogen-activated protein kinase kinase kinase 14; test: Inhibition of NIK (unknown origin); in short: as §1
Target sequence in this assay (Q99558 whole entry, the tested form may be a part): as above

[9] = Intrinsic hepatic clearance in dog; type: ADME, Canis lupus familiaris; details: in vivo
In short: (§3)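 Scaled from microsomal intrinsic clearance: CLint,in vitro × microsomal protein per g liver × liver weight per kg body weight.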

[10] = Intrinsic hepatic clearance in human; type: ADME; in short: as §3
[11] = molecular target: T1, Mitogen-activated protein kinase kinase kinase 14; test: Inhibition of NIK in human BEAS2B cells assessed as reduction in LPS-induced IL-6 level preincubated for 8 hrs followed by LPS stimulation and measured after 24 hrs by ELISA; type: cell-based
In short: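 BEAS-2B cells were grown in DMEM with 10% FBS, seeded at 5000 cells/well, and cultured 24 h at 37 °C in 5% CO2. Compounds were given at 7 concentrations from 10 μM to 0.014 μM (3 replicate wells), with dexamethasone as positive control. After 8 h, LPS (20 μg/mL solution) was added for 24 h. Supernatant IL-6 was read by human IL-6 ELISA; two biological replicates.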
Target sequence in this assay (Q99558 whole entry, looked up, the tested form may be a part): as the sequence (Q99558 whole entry, the tested form may be a part) above

[12] = Intrinsic hepatic clearance in rat; type: ADME; details: in vivo; in short: as §3
[13] = Elimination half life in dog liver microsomes incubated for 10 mins followed by potassium phosphate buffer addition and measured after 5 to 60 mins by LC-MS/MS analysis; type: ADME, Canis lupus familiaris, Microsome; details: read-out: beta t1/2; in short: as §2
[14] = Intrinsic hepatic clearance in monkey; type: ADME, Macaca mulatta; details: rhesus monkey, in vivo; in short: as §3
[15] = Intrinsic clearance in rat liver microsomes assessed as per mg of protein incubated for 10 mins followed by potassium phosphate buffer addition and measured after 5 to 60 mins by LC-MS/MS analysis; type: ADME, Microsome; details: read-out: CLH; in short: as §2
[16] = Intrinsic clearance in dog liver microsomes assessed as per mg of protein incubated for 10 mins followed by potassium phosphate buffer addition and measured after 5 to 60 mins by LC-MS/MS analysis; type: ADME, Canis lupus familiaris, Microsome; details: read-out: CLH; in short: as §2
[17] = Elimination half life in human liver microsomes incubated for 10 mins followed by potassium phosphate buffer addition and measured after 5 to 60 mins by LC-MS/MS analysis; type: ADME, Microsome; details: read-out: beta t1/2; in short: as §2
[18] = Elimination half life in monkey liver microsomes incubated for 10 mins followed by potassium phosphate buffer addition and measured after 5 to 60 mins by LC-MS/MS analysis; type: ADME, Macaca mulatta, Microsome; details: rhesus monkey, read-out: beta t1/2; in short: as §2
[19] = Intrinsic clearance in monkey liver microsomes assessed as per mg of protein incubated for 10 mins followed by potassium phosphate buffer addition and measured after 5 to 60 mins by LC-MS/MS analysis; type: ADME, Macaca mulatta, Microsome; details: rhesus monkey, read-out: CLH; in short: as §2

Structure (SMILES)	IC50 [1] [nM]	inhibition at 2 µM (T-cell [2]) [%]	inhibition at 0.4 µM (T-cell [3]) [%]	inhibition at 1 µM (J774) [%]	further results
CC(O)(C#Cc1ccc(N2CCOCC2)c(Nc2ccnc3[nH]ccc23)c1)c1nccs1 (configuration not stated)	6.59	50.2	19	60.4	–
CC(O)(C#Cc1ccc(N2CCOCC2)c(Nc2ncnc3[nH]ncc23)c1)c1nccs1 (configuration not stated)	8.63	24.7	14.8	35.9	–
OC1(C#Cc2ccc(N3CCOCC3)c(Nc3ncnc4[nH]ccc34)c2)CCCC1	645	–	–	–	–
CC(O)(C#Cc1ccc(N2CCOCC2)c(Nc2ncnc3sccc23)c1)c1nccs1 (configuration not stated)	179	–	–	–	–
CN(C)CCN(C)c1ccc(C#CC(C)(O)c2nccs2)cc1Nc1ncnc2[nH]ccc12 (configuration not stated)	484	–	–	–	–
OC1(C#Cc2ccc(N3CCOCC3)c(Nc3ncnc4[nH]ccc34)c2)CCCCC1	1270	–	–	–	–
O=C(Nc1ccc(N2CCOCC2)c(Nc2ncnc3[nH]ccc23)c1)NC1CCCC1	–	–	–	–	Activity [4]: 76.4%
CC(O)(C#Cc1ccc(OC2CCOCC2)c(Nc2ncnc3[nH]ccc23)c1)c1nccs1 (configuration not stated)	112	42.9	19.9	68.3	–
CN1CCCN(c2ccc(C#CC(C)(O)c3nccs3)cc2Nc2ncnc3[nH]ccc23)CC1 (configuration not stated)	60.1	47.7	35.5	67.3	–
CN1CCC(Oc2ccc(C#CC(C)(O)c3nccs3)cc2Nc2ncnc3[nH]ccc23)CC1 (configuration not stated)	705	–	–	–	–
CC(C)(O)C#Cc1ccc(N2CCOCC2)c(Nc2ncnc3[nH]ccc23)c1	2710	–	–	–	–
CC(O)(C#Cc1ccc(N2CC3CC2CN3)c(Nc2ncnc3[nH]ccc23)c1)c1nccs1 (configuration not stated)	200	–	–	–	–
C[C@](O)(C#Cc1ccc(N2CCOCC2)c(Nc2ncnc3[nH]ccc23)c1)c1nccs1	136	60.1	39.5	74.3	Activity (T-cell [5]): Non-Toxic
CC(O)(C#Cc1cccc(Nc2ncnc3[nH]ccc23)c1)c1nccs1 (configuration not stated)	1640	–	–	–	–
CC(O)(C#Cc1ccc(N2CCC(N3CCOCC3)CC2)c(Nc2ncnc3[nH]ccc23)c1)c1nccs1 (configuration not stated)	15.3	34.5	32.2	57.7	–
CC(O)(C#Cc1ccc(N2CCCC2)c(Nc2ncnc3[nH]ccc23)c1)c1nccs1 (configuration not stated)	107	–	–	–	–
CC(O)(C#Cc1ccc(N2CCOCC2)c(Nc2ncnc3[nH]ccc23)c1)c1cccs1 (configuration not stated)	50.4	–	–	–	–
CCN1CCN(c2ccc(C#CC(C)(O)c3nccs3)cc2Nc2ncnc3[nH]ccc23)CC1 (configuration not stated)	34.5	33.7	24.1	67.4	–

Structure (SMILES)	IC50 [1] [nM]	inhibition at 2 µM (T-cell [2]) [%]	inhibition at 0.4 µM (T-cell [3]) [%]	inhibition at 1 µM (J774) [%]	further results
CC(O)(C(=O)Nc1ccc(N2CCOCC2)c(Nc2ncnc3[nH]ccc23)c1)c1nccs1 (configuration not stated)	1400	–	–	–	–
C[C@H]1CN(c2ccc(C#CC(C)(O)c3nccs3)cc2Nc2ncnc3[nH]ccc23)CCN1 (some centres not stated)	69.2	49.5	38	62.9	–
COCCN(C)c1ccc(C#CC(C)(O)c2nccs2)cc1Nc1ncnc2[nH]ccc12 (configuration not stated)	72.4	27.9	13.3	48	–
CC(O)(C#Cc1ccc(N2CCOCC2)c(Nc2c(F)cnc3[nH]ccc23)c1)c1nccs1 (configuration not stated)	1380	–	–	–	–
C[C@@](O)(C#Cc1ccc(N2CCOCC2)c(Nc2ncnc3[nH]ccc23)c1)c1nccs1	12	61.2	37.6	100	Activity (T-cell [5]): Toxic
CC(O)(C#Cc1ccc(N2CCOCC2)c(Nc2ccnc(N)n2)c1)c1nccs1 (configuration not stated)	11.4	31.4	27.4	58.5	–
CC(O)(C#Cc1ccc(N2CCOCC2)c(Nc2ncnc3[nH]ccc23)c1)C1CCCC1 (configuration not stated)	2240	–	–	–	–
CC(=O)N1CCN(c2ccc(C#CC(C)(O)c3nccs3)cc2Nc2ncnc3[nH]ccc23)CC1 (configuration not stated)	17.8	31.5	16.2	29.3	–
CC(O)(C#Cc1ccc(N2CCNCC2)c(Nc2ncnc3[nH]ccc23)c1)c1nccs1 (configuration not stated)	47.9	39.9	20.3	68	–
CC(O)(C#Cc1ccc(N2CCOCC2)c(Nc2c(Cl)cnc3[nH]ccc23)c1)c1nccs1 (configuration not stated)	> 10000	–	–	–	–
CN1CCN(c2ccc(C#CC(C)(O)c3nccs3)cc2Nc2ncnc3[nH]ccc23)CC1 (configuration not stated)	78.3	43.7	33	78.5	–
C[C@@H]1CN(c2ccc(C#CC(C)(O)c3nccs3)cc2Nc2ncnc3[nH]ccc23)CCN1 (some centres not stated)	209	–	–	–	–
CC(O)(C#Cc1ccc(N2CCN(S(=O)(=O)C3CC3)CC2)c(Nc2ncnc3[nH]ccc23)c1)c1nccs1 (configuration not stated)	16.2	32.3	16.9	37.2	–
CCS(=O)(=O)N1CCN(c2ccc(C#CC(C)(O)c3nccs3)cc2Nc2ncnc3[nH]ccc23)CC1 (configuration not stated)	8.22	32.5	14	34.5	–
CN(C)c1ccc(C#CC(C)(O)c2nccs2)cc1Nc1ncnc2[nH]ccc12 (configuration not stated)	22.5	–	–	–	–
CC(O)(C#Cc1ccc2c(c1)N(c1nc(N)ncc1Cl)CC2)c1nccs1 (configuration not stated)	4.7	59.6	19	43.9	half-life [6]: 9.82 min; microsomal CLint [7]: 40.8 µL/min/mg; Ki [8]: 0.4 nM; CLH [9]: 276 mL/min/kg; CLH [10]: 38.6 mL/min/kg; inhibition [11]: Dose-dependent effect; CLH [12]: 254 mL/min/kg; half-life [13]: 7.22 min; CLH [14]: 300 mL/min/kg; microsomal CLint [15]: 141 µL/min/mg; microsomal CLint [16]: 192 µL/min/mg; half-life [17]: 33.9 min; half-life [18]: 6.66 min; microsomal CLint [19]: 208 µL/min/mg
O=C(Nc1ccc(N2CCOCC2)c(Nc2ncnc3[nH]ccc23)c1)C1CCCC1	–	–	–	–	Activity [4]: 77.3%
